Results taken from article PMC9340768 (Journal of Medicinal Chemistry, 2022).
Values belong to the molecule of their own block, whether it stands above or below them.

Legend:
CD137 [1] = molecular target: T1, CD137 (Homo sapiens, UniProt Q07011+Q96NY8); assay: tumor cell/CD137 reporter coculture assay with other tumor cell lines; assay type: cell-based
Method in brief: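 A Jurkat reporter line expressing human CD137 and a CD137-responsive luciferase element was cocultured with 10,000 cells of the indicated tumor line, with or without test compound, for 6 h at 37 °C, 5% CO2. Bio-Glo luciferase reagent was then added and luminescence read. Fold induction was calculated as RLU over background wells without test article.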

[2] = system: human PBMCs cocultured with HT1376; assay: PBMC/HT1376 coculture cytokine secretion assay; assay type: cell-based; conditions: anti-CD3 stimulated PBMCs with HT1376
Method in brief: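 Frozen healthy-donor human PBMCs were thawed, washed in PBS with benzonase and resuspended in RPMI with 10% heat-inactivated FBS, HEPES and glutamine. PBMCs (1 × 10^6/mL) were plated with tumor cells (1 × 10^5/mL) at 10:1, stimulated with soluble anti-CD3 OKT3 (100 ng/mL), and given diluted test compound. Incubation was 2 days at 37 °C, 5% CO2. Supernatant IFNγ and IL-2 were measured by Luminex; four-parameter fit, n = 3.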

CD137 [3] = molecular target: T1, CD137; conditions: cited from earlier work
CD137 [4] = molecular target: T1, CD137; assay: HT1376/CD137 reporter coculture assay; assay type: cell-based
[5] = Pharmacokinetics in Sprague-Dawley rats; conditions: rat, in vivo, iv, 2 mg/kg
[6] = 1:2 (BCY10918) vs 1:1 (BCY10572)

T1 sequence (Q07011 24-255): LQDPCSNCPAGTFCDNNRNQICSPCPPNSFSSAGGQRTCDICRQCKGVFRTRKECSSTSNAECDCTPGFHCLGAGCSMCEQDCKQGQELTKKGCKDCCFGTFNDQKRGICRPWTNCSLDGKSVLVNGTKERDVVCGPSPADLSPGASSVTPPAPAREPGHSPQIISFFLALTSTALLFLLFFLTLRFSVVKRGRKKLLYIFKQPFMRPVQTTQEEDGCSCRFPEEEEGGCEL
T1 sequence (Q96NY8 32-510): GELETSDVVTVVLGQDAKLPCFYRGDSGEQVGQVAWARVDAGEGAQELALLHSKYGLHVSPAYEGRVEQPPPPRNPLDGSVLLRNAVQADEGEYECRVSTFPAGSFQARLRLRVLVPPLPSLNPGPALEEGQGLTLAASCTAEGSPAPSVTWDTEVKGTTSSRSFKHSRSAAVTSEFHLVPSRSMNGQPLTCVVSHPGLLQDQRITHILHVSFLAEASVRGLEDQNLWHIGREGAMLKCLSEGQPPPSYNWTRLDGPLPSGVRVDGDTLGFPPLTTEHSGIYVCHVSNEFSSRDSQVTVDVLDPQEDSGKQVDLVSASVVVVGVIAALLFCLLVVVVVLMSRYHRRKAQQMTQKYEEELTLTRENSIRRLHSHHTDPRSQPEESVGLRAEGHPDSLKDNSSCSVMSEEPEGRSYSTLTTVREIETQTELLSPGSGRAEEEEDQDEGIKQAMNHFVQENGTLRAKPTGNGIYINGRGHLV

SMILES: CCCC[C@@H]1NC(=O)[C@H](Cc2ccc(O)cc2)NC(=O)[C@@H]2CCCN2C(=O)[C@H](CC(=O)O)NC(=O)[C@H](C)NC(=O)[C@H](Cc2ccccc2)NC(=O)[C@@H]2CSCCC(=O)N3CN(CN(C3)C(=O)CCSC[C@@H](C(=O)N[C@@H](CNC(=O)CCc3cn(CCOCCOCCOCCN(CCOCCOCCOCCC(=O)N[C@H]4CSCCC(=O)N5CN6CN(C5)C(=O)CCSC[C@H](NC(=O)[C@@H](CC(=O)O)NC(=O)[C@H](Cc5cccc7ccccc57)NC(=O)[C@@H]5CCCN5C4=O)C(=O)N[C@@H](CCSC)C(=O)N[C@@H](CCCCNC(=N)N)C(=O)N[C@@H](CC(=O)O)C(=O)N[C@@H](Cc4c[nH]c5ccccc45)C(=O)N[C@@H](CO)C(=O)N[C@@H]([C@@H](C)O)C(=O)N4CCC[C@H]4C(=O)N4C[C@H](O)C[C@H]4C(=O)N[C@@H](Cc4c[nH]c5ccccc45)C(=O)N[C@H](C(N)=O)CSCCC6=O)CCOCCOCCOCCn4cc(CCC(=O)NC[C@H](NC(=O)[C@@H]5CSCCC(=O)N6CN7CN(C6)C(=O)CCSC[C@H](NC(=O)[C@H](Cc6ccc(O)cc6)NC(=O)[C@@H]6CCCN6C(=O)[C@@H](C)NC(=O)[C@H](CCC(=O)O)NC(=O)[C@@H]6CCCN6C(=O)[C@H](CC(C)(C)C)NC(=O)[C@@H](NC(C)=O)CSCCC7=O)C(=O)N[C@@H](Cc6ccccc6)C(=O)N[C@@H](C)C(=O)N[C@@H](CC(=O)O)C(=O)N6CCC[C@H]6C(=O)N[C@@H](Cc6ccc(O)cc6)C(=O)N[C@@H](CCCC)C(=O)N5)C(N)=O)nn4)nn3)C(N)=O)NC1=O)C(=O)CCSC[C@H](NC(C)=O)C(=O)N[C@@H](CC(C)(C)C)C(=O)N1CCC[C@H]1C(=O)N[C@@H](CCC(=O)O)C(=O)N[C@H](C)C(=O)N1CCC[C@H]1C(=O)N[C@@H](Cc1ccc(O)cc1)C(=O)N2 [BCY11385]
- secretion of proinflammatory cytokines IFNγ and IL-2 [2]: dose-dependent increase

SMILES: CCCC[C@@H]1NC(=O)[C@H](Cc2ccc(O)cc2)NC(=O)[C@@H]2CCCN2C(=O)[C@H](CC(=O)O)NC(=O)[C@H](C)NC(=O)[C@H](Cc2ccccc2)NC(=O)[C@@H]2CSCCC(=O)N3CN(CN(C3)C(=O)CCSC[C@@H](C(=O)N[C@@H](C)C(N)=O)NC1=O)C(=O)CCSC[C@H](NC(C)=O)C(=O)N[C@@H](CC(C)(C)C)C(=O)N1CCC[C@H]1C(=O)N[C@@H](CCC(=O)O)C(=O)N[C@H](CCCCNC(=O)CCc1cn(CCOCCOCCOCCN(CCOCCOCCOCCC(=O)N[C@H]3CSCCC(=O)N4CN5CN(C4)C(=O)CCSC[C@H](NC(=O)[C@@H](CC(=O)O)NC(=O)[C@H](Cc4cccc6ccccc46)NC(=O)[C@@H]4CCCN4C3=O)C(=O)N[C@@H](CCSC)C(=O)N[C@@H](CCCCNC(=N)N)C(=O)N[C@@H](CC(=O)O)C(=O)N[C@H](Cc3c[nH]c4ccccc34)C(=O)N[C@@H](CO)C(=O)N[C@@H]([C@@H](C)O)C(=O)N3CCC[C@H]3C(=O)N3C[C@H](O)C[C@H]3C(=O)N[C@H](Cc3c[nH]c4ccccc34)C(=O)N[C@H](C(N)=O)CSCCC5=O)CCOCCOCCOCCn3cc(CCC(=O)NCCCC[C@H]4NC(=O)[C@H](CCC(=O)O)NC(=O)[C@@H]5CCCN5C(=O)[C@H](CC(C)(C)C)NC(=O)[C@@H](NC(C)=O)CSCCC(=O)N5CN6CN(C5)C(=O)CCSC[C@H](NC(=O)[C@H](Cc5ccc(O)cc5)NC(=O)[C@@H]5CCCN5C4=O)C(=O)N[C@@H](Cc4ccccc4)C(=O)N[C@@H](C)C(=O)N[C@@H](CC(=O)O)C(=O)N4CCC[C@H]4C(=O)N[C@@H](Cc4ccc(O)cc4)C(=O)N[C@@H](CCCC)C(=O)N[C@H](C(=O)N[C@@H](C)C(N)=O)CSCCC6=O)nn3)nn1)C(=O)N1CCC[C@H]1C(=O)N[C@@H](Cc1ccc(O)cc1)C(=O)N2 [BCY13144]
- secretion of proinflammatory cytokines IFNγ and IL-2 [2]: No IL-2 or IFNγ secretion was observed

Second part, led by results:

- concentration above which agonism is reduced (hook effect) (CD137 [1]; tumor cell/CD137 reporter coculture): above 300 nM
SMILES: CCCC[C@@H]1NC(=O)[C@H](Cc2ccc(O)cc2)NC(=O)[C@@H]2CCCN2C(=O)[C@H](CC(=O)O)NC(=O)[C@H](C)NC(=O)[C@H](Cc2ccccc2)NC(=O)[C@@H]2CSCCC(=O)N3CN(CN(C3)C(=O)CCSC[C@@H](C(=O)N[C@@H](CNC(=O)CCOCCOCCOCCOCCOCCOCCOCCOCCOCCOCCOCCOCCn3cc(CCC(=O)NCCC(=O)N(C)CC(=O)N(C)CC(=O)N(C)CC(=O)N(C)CC(=O)N(C)CC(=O)N(C)CC(=O)N(C)CC(=O)N(C)CC(=O)N(C)CC(=O)N(C)CC(=O)N[C@H]4CSCCC(=O)N5CN6CN(C5)C(=O)CCSC[C@H](NC(=O)[C@@H](CC(=O)O)NC(=O)[C@H](Cc5cccc7ccccc57)NC(=O)[C@@H]5CCCN5C4=O)C(=O)N[C@@H](CCSC)C(=O)N[C@@H](CCCCNC(=N)N)C(=O)N[C@@H](CC(=O)O)C(=O)N[C@@H](Cc4c[nH]c5ccccc45)C(=O)N[C@@H](CO)C(=O)N[C@@H]([C@@H](C)O)C(=O)N4CCC[C@H]4C(=O)N4C[C@H](O)C[C@H]4C(=O)N[C@@H](Cc4c[nH]c5ccccc45)C(=O)N[C@H](C(N)=O)CSCCC6=O)nn3)C(N)=O)NC1=O)C(=O)CCSC[C@H](NC(=O)[C@H](C)NC(C)=O)C(=O)N[C@@H]([C@@H](C)CC)C(=O)N[C@@H](CCC(=O)O)C(=O)N[C@@H](CCC(=O)O)C(=O)NCC(=O)N[C@@H](CCC(N)=O)C(=O)N[C@@H](Cc1ccc(O)cc1)C(=O)N2 [BCY8854]
- CD137 agonism in coculture with MC38-Nectin-4 or parental MC38 (CD137 [1]; 6 h treatment, Jurkat CD137 reporter): dose-dependent agonism of CD137 was observed only in the presence of the Nectin-4-expressing MC38 clone
- secretion of proinflammatory cytokines IFNγ and IL-2 [2]: dose-dependent increase
- CD137 agonism in coculture with Nectin-4 null PC3 (CD137 [3]): not with a Nectin-4 null PC3 cell line
- CD137 agonism in coculture with HT1376 and NCI-H292 (CD137 [3]; tumor lines endogenously expressing Nectin-4): CD137 agonism was also observed

- improvement of Emax (CD137 [4]; BCY10000 relative to BCY8854): 1.5 fold
- improvement of in vitro potency (EC50) (CD137 [4]; BCY10000 relative to BCY8854): fourfold
- clearance ([5]; CL (mL/min/kg), SD rats, 2 mg/kg IV bolus): 19 mL/min/kg
SMILES: CCCC[C@@H]1NC(=O)[C@H](Cc2ccc(O)cc2)NC(=O)[C@@H]2CCCN2C(=O)[C@H](CC(=O)O)NC(=O)[C@H](C)NC(=O)[C@H](Cc2ccccc2)NC(=O)[C@@H]2CSCCC(=O)N3CN(CN(C3)C(=O)CCSC[C@@H](C(=O)N[C@@H](CNC(=O)CCOCCOCCOCCOCCOCCOCCOCCOCCOCCOCCOCCOCCn3cc(CCC(=O)NCCC(=O)N(C)CC(=O)N(C)CC(=O)N(C)CC(=O)N(C)CC(=O)N(C)CC(=O)N(C)CC(=O)N(C)CC(=O)N(C)CC(=O)N(C)CC(=O)N(C)CC(=O)N[C@H]4CSCCC(=O)N5CN6CN(C5)C(=O)CCSC[C@H](NC(=O)[C@@H](CC(=O)O)NC(=O)[C@H](Cc5cccc7ccccc57)NC(=O)[C@@H]5CCCN5C4=O)C(=O)N[C@@H](CCSC)C(=O)N[C@@H](CCCCNC(=N)N)C(=O)N[C@@H](CC(=O)O)C(=O)N[C@@H](Cc4c[nH]c5ccccc45)C(=O)N[C@@H](CO)C(=O)N[C@@H]([C@@H](C)O)C(=O)N4CCC[C@H]4C(=O)N4C[C@H](O)C[C@H]4C(=O)N[C@@H](Cc4c[nH]c5ccccc45)C(=O)N[C@H](C(N)=O)CSCCC6=O)nn3)C(N)=O)NC1=O)C(=O)CCSC[C@H](NC(C)=O)C(=O)N[C@@H](CC(C)(C)C)C(=O)N1CCC[C@H]1C(=O)N[C@@H](CCC(=O)O)C(=O)N[C@H](C)C(=O)N1CCC[C@H]1C(=O)N[C@@H](Cc1ccc(O)cc1)C(=O)N2 [BCY10000]
- secretion of proinflammatory cytokines IFNγ and IL-2 [2]: dose-dependent increase

- improvement in EC50 (CD137 [4]; [6]): 8.3 fold
- improvement in Emax (CD137 [4]; [6]): 2.0 fold
- half-life [5]: 1.8 h
SMILES: CCCC[C@@H]1NC(=O)[C@H](Cc2ccc(O)cc2)NC(=O)[C@@H]2CCCN2C(=O)[C@H](CC(=O)O)NC(=O)[C@H](C)NC(=O)[C@H](Cc2ccccc2)NC(=O)[C@@H]2CSCCC(=O)N3CN(CN(C3)C(=O)CCSC[C@@H](C(=O)N[C@@H](C)C(N)=O)NC1=O)C(=O)CCSC[C@H](NC(C)=O)C(=O)N[C@@H](CC(C)(C)C)C(=O)N1CCC[C@H]1C(=O)N[C@@H](CCC(=O)O)C(=O)N[C@H](CCCCNC(=O)CCc1cn(CCOCCOCCOCCOCCOCCOCCOCCOCCOCCOCCNC(=O)c3cc(C(=O)NCCOCCOCCOCCOCCOCCOCCOCCOCCOCCOCCn4cc(CCC(=O)NCCCC[C@H]5NC(=O)[C@H](CCC(=O)O)NC(=O)[C@@H]6CCCN6C(=O)[C@H](CC(C)(C)C)NC(=O)[C@@H](NC(C)=O)CSCCC(=O)N6CN7CN(C6)C(=O)CCSC[C@H](NC(=O)[C@H](Cc6ccc(O)cc6)NC(=O)[C@@H]6CCCN6C5=O)C(=O)N[C@@H](Cc5ccccc5)C(=O)N[C@@H](C)C(=O)N[C@@H](CC(=O)O)C(=O)N5CCC[C@H]5C(=O)N[C@@H](Cc5ccc(O)cc5)C(=O)N[C@@H](CCCC)C(=O)N[C@H](C(=O)N[C@@H](C)C(N)=O)CSCCC7=O)nn4)cc(C(=O)NCCOCCOCCOCCOCCOCCOCCOCCOCCOCCOCCn4cc(CCC(=O)N[C@H]5CSCCC(=O)N6CN7CN(C6)C(=O)CCSC[C@H](NC(=O)[C@@H](CC(=O)O)NC(=O)[C@H](Cc6cccc8ccccc68)NC(=O)[C@@H]6CCCN6C5=O)C(=O)N[C@@H](CCSC)C(=O)N[C@@H](CCCCNC(=N)N)C(=O)N[C@@H](CC(=O)O)C(=O)N[C@@H](Cc5c[nH]c6ccccc56)C(=O)N[C@@H](CO)C(=O)N[C@@H]([C@@H](C)O)C(=O)N5CCC[C@H]5C(=O)N5C[C@H](O)C[C@H]5C(=O)N[C@@H](Cc5c[nH]c6ccccc56)C(=O)N[C@H](C(N)=O)CSCCC7=O)nn4)c3)nn1)C(=O)N1CCC[C@H]1C(=O)N[C@@H](Cc1ccc(O)cc1)C(=O)N2 [BCY10918]
